The text below walks through data of ChEMBL document CHEMBL3865845 (J Med Chem, 2016).

Active and inactive are the calls of the source. No cut-off for these calls is given here. A value given as a limit tells only on which side of the number the result lay.

Data set [1] can be described thus: Cytotoxicity against human MT4 cells assessed as reduction in cell viability after 2 days by CytoTox-Glo assay. It is filed as toxicity, cell-based. As to conditions: mt4, 48 h.
For data set [2], the system named is Human immunodeficiency virus 1. The data set is described as follows: Resistance index, ratio of IC50 for bevirimat-resistant HIV1 NL4-3 harboring GagV370A mutant infected in human MT4 cells to IC50 for wild type HIV1 NL4-3 infected in human MT4 cells. Format: functional.
Data set [3] has as its system Human immunodeficiency virus 1. The data set is described as follows: Antiviral activity against wild type HIV1 NL4-3 infected in human MT4 cells by p24 ELISA. It is filed as functional, cell-based. As to conditions: Human immunodeficiency virus 1, NL4-3, MT4. An outline of the steps:
(§1)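 Replication-inhibition IC50 values in MT-4 cells, each from three separate experiments.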

Data set [4] deals with Human immunodeficiency virus 1. Description: Antiviral activity against bevirimat-resistant HIV1 NL4-3 harboring GagV370A mutant infected in human MT4 cells by p24 ELISA. Format: functional, cell-based. As to conditions: Human immunodeficiency virus 1, NL4-3, MT4. An outline of the steps: as §1
Data set [5] can be described thus: Inhibition of HIV1 integrase activity assessed as suppression of viral replication in human MT2 cells. It is filed as cell-based. As to conditions: Human immunodeficiency virus 1, MT2.
Data set [6] is described as follows: Half life in human liver microsomes at 1 uM in presence of NADPH by LC/MS/MS analysis. It is filed as ADME.
Data set [7] has as its system Human immunodeficiency virus 1. Description: Antiinfective activity against wild type HIV1 NL4-3 assessed as inhibition of viral infection by measuring viral infection level in human TZM-bl cells at 2 uM after 48 hrs by luciferase reporter gene assay (reference value: 100%). Further details: scale not given: the % may be the effect or the level left. Format: functional. The method, boiled down:
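NL4-3 infection of TZM-bl cells with each compound at 2 µM, read by luminescence. Infection without compound served as control. % control infection = 100 × RLU(compound)/RLU(control).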

Data set [8] can be described thus: Selectivity index, ratio of CC50 for human MT4 cells to IC50 for wild type HIV1 NL4-3 infected in human MT4 cells. It is filed as functional. An outline of the steps: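 Index is CC50 (cytotoxicity in MT-4 cells) divided by IC50 (inhibition of HIV-1/NL4-3 replication in MT-4 lymphocytes). Values are from three separate experiments. A ratio below 5 was scored as no selective anti-HIV activity.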

The test system of data set [9] is Human immunodeficiency virus 1. Description: Potency index, ratio of IC50 for Bevirimat to IC50 for test compound for antiviral activity against bevirimat-resistant HIV1 NL4-3 harboring GagV370A mutant infected in human MT4 cells by p24 ELISA. It is filed as functional.
Data set [10] is described as follows: Inhibition of HIV1 integrase activity assessed as suppression of viral replication in human H9 cells. Format: cell-based. As to conditions: Human immunodeficiency virus 1, H9.
Another data set has as its system COS. Description: Inhibition of wild type HIV1 NL4-3 Env-mediated cell-cell fusion between viral envelope expressing virus-infected African green monkey COS cells to human TZM-bl cells incubated overnight by luciferase reporter gene assay. It is filed as cell-based. As to conditions: Human immunodeficiency virus 1.
The subject of data set [11] is Human immunodeficiency virus 1. The data set is described as follows: Potency index, ratio of IC50 for Bevirimat to IC50 for test compound for antiviral activity against wild type HIV1 NL4-3 infected in human MT4 cells by p24 ELISA. Format: functional.
A short description of data set [12]: Elimination half life in healthy humans. It is filed as ADME. As to conditions: human, in vivo; read-out: beta t1/2.

Regarding `C=C(C)[C@@H]1CC[C@]2(C(=O)N3CCN(C(=O)/C=C/c4ccc(O)c(O)c4)CC3)CC[C@]3(C)[C@H](CC[C@@H]4[C@@]5(C)CC[C@H](OC(=O)CC(C)(C)C(=O)O)C(C)(C)[C@@H]5CC[C@]43C)[C@@H]12`, the CC50 in data set [1] was above 4500 nM. In addition, the “Ratio IC50” value in data set [2] is reported as 78.93. For the same compound, the IC50 in data set [3] stood at 28 nM; in data set [4], 2210 nM.

Regarding `O=C(/C=C/c1ccc(O)c(O)c1)O[C@H](C(=O)O)[C@H](OC(=O)/C=C/c1ccc(O)c(O)c1)C(=O)O` [CHICORIC ACID], the IC50 in [5] was 4200 nM.

Consider `O=C(/C=C/c1ccc(O)c(O)c1)O[C@@H]1C[C@](O)(C(=O)O)C[C@@H](OC(=O)/C=C/c2ccc(O)c(O)c2)[C@H]1O`, for which the half-maximal inhibitory concentration (IC50) in [5] amounted to 1900 nM.

In data set [3], `C=C(C)[C@@H]1CC[C@]2(C(=O)N3CCN(C(=O)/C=C/c4ccc(OC)c(OC)c4)CC3)CC[C@]3(C)[C@H](CC[C@@H]4[C@@]5(C)CC[C@H](O)C(C)(C)[C@@H]5CC[C@]43C)[C@@H]12` yielded an IC50 above 1000 nM.

Take `C=C(C)[C@@H]1CC[C@]2(C(=O)O)CC[C@]3(C)[C@H](CC[C@@H]4[C@@]5(C)CC[C@H](OC(=O)CC(C)(C)C(=O)O)C(C)(C)[C@@H]5CC[C@]43C)[C@@H]12` [BEVIRIMAT]: the CC50 in data set [1] is above 4500 nM. In addition, the t1/2 in data set [6] was 0.9 h. Further, in [7], the Activity was found to be 98%. The results for the IC50 in [3] and in data set [4] were 65 nM and 7710 nM, respectively.

Consider `C=C(C)[C@@H]1CC[C@]2(C(=O)N3CCNCC3)CC[C@]3(C)[C@H](CC[C@@H]4[C@@]5(C)CC[C@H](OC(=O)CC(C)(C)C(=O)O)C(C)(C)[C@@H]5CC[C@]43C)[C@@H]12`, for which, in data set [1], the CC50 was above 1500 nM. The same compound came in with an IC50 in [3] of 490 nM.

For the compound `O=C(O)/C=C/c1ccc2c(c1)OCO2`, in [1], the CC50 is above 90000 nM. The same compound showed an IC50 in [3] above 90000 nM.

Regarding `C=C(C)[C@@H]1CC[C@]2(C(=O)N3CCN(CCCCC(=O)N4CCN(C(=O)/C=C/c5ccc6c(c5)OCO6)CC4)CC3)CC[C@]3(C)[C@H](CC[C@@H]4[C@@]5(C)CC[C@H](O)C(C)(C)[C@@H]5CC[C@]43C)[C@@H]12`, the IC50 in data set [3] is above 1000 nM.

With `O=C(O)/C=C/c1ccc(O)c(O)c1` [CAFFEIC ACID], in [8], the “Ratio CC50/IC50” value is below 5. Moreover, the IC50 in data set [3] is above 1000 nM.

In the case of `C=C(C)[C@@H]1CC[C@]2(C(=O)N3CCN(C(=O)/C=C/c4ccc(OC)c(OC)c4)CC3)CC[C@]3(C)[C@H](CC[C@@H]4[C@@]5(C)CC[C@H](OC(=O)CC(C)(C)C(=O)O)C(C)(C)[C@@H]5CC[C@]43C)[C@@H]12`, the CC50 in [1] was above 4500 nM. Besides, the “Ratio IC50” value in [2] is reported as 102.41; in data set [9] it was 1.39 - 51.4. Further, the IC50 amounted to 29 nM in [3] and 2970 nM in [4].

`O=C(/C=C/c1ccc(O)c2c1[C@H](C(=O)O)[C@@H](c1ccc(O)c(O)c1)O2)O[C@H](Cc1ccc(O)c(O)c1)C(=O)O` [LITHOSPERMIC ACID]: the half-inhibitory concentration (IC50) in [10] came to 2000 nM.

For `O=C(/C=C/c1ccc2c(c1)OCO2)N1CCNCC1`, the CC50 in data set [1] was above 90000 nM. The compound also displayed an IC50 in data set [3] above 90000 nM.

As for `C=C(C)[C@@H]1CC[C@]2(C(=O)N3CCN(C(=O)/C=C/c4ccc(OCOC)c(OCOC)c4)CC3)CC[C@]3(C)[C@H](CC[C@@H]4[C@@]5(C)CC[C@H](O)C(C)(C)[C@@H]5CC[C@]43C)[C@@H]12`, in data set [3], the IC50 was above 1000 nM.

On to `C=C(C)[C@@H]1CC[C@]2(C(=O)N3CCN(CCCCC(=O)N4CCN(C(=O)/C=C/c5ccc6c(c5)OCO6)CC4)CC3)CC[C@]3(C)[C@H](CC[C@@H]4[C@@]5(C)CC[C@H](OC(=O)CC(C)(C)C(=O)O)C(C)(C)[C@@H]5CC[C@]43C)[C@@H]12`, for which the CC50 in [1] is above 4500 nM. Also, the results for the “Ratio IC50” value in [2] and in data set [9] were 460.83 and 1.39 - 51.4, respectively. For the same compound, the values for the IC50 in data set [3] and in data set [4] were 12 nM and 5530 nM, respectively.

In [3], `C=C(C)[C@@H]1CC[C@]2(C(=O)N3CCN(C(=O)/C=C/c4ccc5c(c4)OCO5)CC3)CC[C@]3(C)[C@H](CC[C@@H]4[C@@]5(C)CC[C@H](O)C(C)(C)[C@@H]5CC[C@]43C)[C@@H]12` registered an IC50 above 1000 nM.

`C=C(C)[C@@H]1CC[C@]2(C(=O)NCCCCCCCNC(C)=O)CC[C@]3(C)[C@H](CC[C@@H]4[C@@]5(C)CC[C@H](O)C(C)(C)[C@@H]5CC[C@]43C)[C@@H]12`: the inhibition entry in the data set on COS is “Active”.

In the case of `C=C(C)[C@@H]1CC[C@]2(C(=O)N3CCN(C(=O)/C=C/c4ccc(OCOC)c(OCOC)c4)CC3)CC[C@]3(C)[C@H](CC[C@@H]4[C@@]5(C)CC[C@H](OC(=O)CC(C)(C)C(=O)O)C(C)(C)[C@@H]5CC[C@]43C)[C@@H]12`, the CC50 in data set [1] was above 4500 nM. Further, in data set [3], the IC50 turned out to be 50 nM.

As for `C=C(C)[C@@H]1CC[C@]2(C(=O)N3CCN(C(=O)/C=C/c4ccc5c(c4)OCO5)CC3)CC[C@]3(C)[C@H](CC[C@@H]4[C@@]5(C)CC[C@H](OC(=O)CC(C)(C)C(=O)O)C(C)(C)[C@@H]5CC[C@]43C)[C@@H]12`, the “Ratio IC50” value in [11] is 3; in [2], 7.89 - 7.9; in data set [9], 51. Also, the CC50 in data set [1] is above 4500 nM. Further, the t1/2 in data set [6] was found to be 2.13 h. For the same compound, in data set [12], the half-life is 56.3 to 69.5 h. For the same compound, in data set [7], the Activity is 99%. The IC50 is 19 nM in data set [3] and 150 nM in data set [4].
